Assay type in all cases: physicochemical
A short description of series [1]: Turbidity measurement of temperature-dependent coacervation. The procedure, abridged:
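Peptides were dissolved in pure water at various concentrations. Turbidity at 400 nm was followed while the temperature was raised or lowered at 0.5 °C/min starting from 5 °C. Each concentration was run at least three times. Tt was taken as the temperature at which turbidity reached half its maximum.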

The nature of series [2]: Logarithmic fit of Tt against molar peptide concentration. Conditions: pure water. The procedure, abridged: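 Tt for each peptide was obtained by turbidity at 400 nm in pure water at several concentrations, measured at least three times per concentration. Tt was plotted against the logarithm of molar peptide concentration and fitted as a logarithmic function. C37 was obtained by logarithmic extrapolation to Tt = 37 °C. The concentration needed at 50 °C was computed from formula (1).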

A short description of series [3]: Scanning electron microscopy of aggregates. Conditions: 0.10 mg/mL aqueous solution incubated at 50 °C for 3 h (Figure S6). A digest of the protocol:
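Peptide in water at 0.1 mg/mL was incubated at 50 °C for 3 h, dropped on a cover glass and air-dried at 50 °C. The residue was rinsed gently three times with distilled water and air-dried again. Samples were platinum sputter-coated (5 nm) and imaged at 5.00 kV at 500× and 2000× magnification.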

The values that follow come from publication PMC7931394 (ACS Omega, 2021).

Peptide text beside a SMILES is read from it.

For the compound `CC(C)[C@H](NC(=O)CNC(=O)[C@@H]1CCCN1C(=O)[C@H](Cc1ccccc1)NC(=O)CNC(=O)[C@@H](NC(=O)CNC(=O)[C@@H]1CCCN1C(=O)[C@H](Cc1ccccc1)NC(=O)CNC(=O)[C@@H](NC(=O)CNC(=O)[C@@H]1CCCN1C(=O)[C@H](Cc1ccccc1)NC(=O)CNC(=O)[C@@H](NC(=O)CNC(=O)[C@@H]1CCCN1C(=O)[C@H](Cc1ccccc1)NC(=O)CNC(=O)[C@@H](NC(=O)CNC(=O)[C@@H]1CCCN1C(=O)[C@@H](N)Cc1ccccc1)C(C)C)C(C)C)C(C)C)C(C)C)C(=O)NCC(N)=O` [F5, H-(FPGVG)5-NH2] (H-FPGVGFPGVGFPGVGFPGVGFPGVG-NH2), the “peptide concentration at which coacervation is exhibited / required” value in series [1] (pure water, turbidity at 400 nm, 0.5 °C/min from 5 °C) was “at least 20 mg/mL”. Further, in series [2] (calculated with formula (1)), the “concentration required to show coacervation at 50 °C” value is “at least 8.09 mM”. The “C37 (peptide concentration to attain Tt at 37 °C)” value in series [2] (logarithmic extrapolation of the Tt vs peptide concentration graph) was 11.7 mM. Further, the “morphology by SEM” value in series [3] was “spherical structures were not formed”.
Regarding `CC(C)[C@H](NC(=O)CNC(=O)[C@@H]1CCCN1C(=O)[C@H](Cc1ccccc1)NC(=O)CNC(=O)[C@@H](NC(=O)CNC(=O)[C@@H]1CCCN1C(=O)[C@H](Cc1ccccc1)NC(=O)CNC(=O)[C@@H](NC(=O)CNC(=O)[C@@H]1CCCN1C(=O)[C@@H](N)Cc1ccccc1)C(C)C)C(C)C)C(=O)NCC(N)=O` [F3, H-(FPGVG)3-NH2] (H-FPGVGFPGVGFPGVG-NH2), in series [1] (peptide 20–50 mg/mL in pure water, turbidity at 400 nm (Figure S2)), the “coacervation (turbidity change on heating)” value was “no coacervation”.
